From ChEMBL document CHEMBL3351249, “Potent cholesteryl ester transfer protein inhibitors of reduced lipophilicity: 1,1'-spiro-substituted hexahydrofuroquinoline derivatives” (J Med Chem, 2014)

Key:
[1] = tested on: Plasma; assay: Drug concentration in plasma of hemizygous human CETP transgenic mouse at 3 mg/kg, po dosed for 5 consecutive days measured on day 3 after cessation of drug treatment; format: ADME, organism-based; design: dose 3 mg/kg, route oral; conditions: in vivo
In short: (§1)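 Male hCETP transgenic mice given oral doses for 5 days in 0.5% hydroxyethylcellulose. Tissues and plasma collected at day 3 and day 21 after the last dose. Fat diluted 6:1 with acetonitrile and homogenized. Analysis by LC/MS/MS on a C18 column with QCs at 4.0−1000 nM, accepted within 30% of target.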

[2] = tested on: Mus musculus; assay: Increase in HDL-cholesterol in hemizygous human CETP transgenic mouse dosed for 14 consecutive days via oral gavage; format: functional, organism-based
In short: (§2)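 Male hemizygous hCETP or hCETP/hApoB100 transgenic mice, 26−30 weeks, chow-fed. Compound suspended in 0.5% aqueous hydroxyethylcellulose, oral gavage each morning for 5 or 14 days. EDTA blood taken 7 h post-dose (fed for 5-day, after 4 h fast for 14-day) from vena facialis under isoflurane. HDL/LDL cholesterol measured on Cobas Integra 400 Plus. Mean ± SEM, one-way ANOVA with Bonferroni.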

[3] = tested on: Mus musculus; assay: Increase in HDL-cholesterol in hemizygous human CETP transgenic mouse at 1 mg/kg, po dosed for 5 consecutive days; format: functional; in short: as §2
[4] = Drug concentration in liver of hemizygous human CETP transgenic mouse at 3 mg/kg, po dosed for 5 consecutive days measured on day 21 after cessation of drug treatment; format: ADME, organism-based; design: dose 3 mg/kg, route oral; conditions: read-out: Drug uptake; in short: as §1
[5] = tested on: Cynomolgus monkey; assay: Effect on blood pressure in cynomolgus monkey up to 100 mg/kg by telemetry; format: ADME, organism-based, Macaca fascicularis; design: dose 100 mg/kg; conditions: in vivo
In short: (§3)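 Acute telemetry study in conscious cynomolgus monkeys at doses up to 100 mg/kg. Blood pressure, left ventricular pressure, contractility, heart rate and ECG (PR, QRS, QT) recorded. Exposure followed as Cmax and MRT.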

[6] = tested on: Mus musculus; assay: Inhibition of plasma CETP activity in hemizygous human CETP transgenic mouse dosed for 5 or 14 consecutive days via oral gavage; format: functional, organism-based
[7] = tested on: Plasma; assay: Plasma concentration in hemizygous human CETP transgenic mouse at 10 mg/kg, po dosed for 5 consecutive days measured on day 5 and day 7 post dose; format: ADME, organism-based; design: dose 10 mg/kg, route oral; conditions: in vivo
[8] = Drug concentration in adipose fat tissue of hemizygous human CETP transgenic mouse at 3 mg/kg, po dosed for 5 consecutive days measured on day 3 after cessation of drug treatment; format: ADME, organism-based; design: dose 3 mg/kg, route oral; conditions: in vivo; in short: as §1
[9] = Mean residence time in cynomolgus monkey up to 100 mg/kg; format: ADME, organism-based, Macaca fascicularis; design: dose 100 mg/kg; conditions: in vivo; in short: as §3
[10] = tested on: Mus musculus; assay: Reduction in LDL-cholesterol in hemizygous human CETP/human apoB100 transgenic mouse dosed for 14 consecutive days via oral gavage
[11] = Drug concentration in plasma of hemizygous human CETP transgenic mouse at 3 mg/kg, po dosed for 5 consecutive days measured on day 21 after cessation of drug treatment; format: ADME, organism-based; design: dose 3 mg/kg, route oral; in short: as §1
[12] = tested on: Mus musculus; assay: Reduction in plasma LDL-cholesterol in human CETP/human ApoB-100 transgenic mouse at 10 mg/kg, po dosed for 14 consecutive days; format: functional
In short: (§4)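 Hemizygous male human CETP/human apoB100 transgenic mice (B6.SJL-Tg(APOA-CETP)1Dsg Tg(APOB)1102Sgy N10), aged 26–30 weeks and chow-fed, received oral gavage each morning for 14 consecutive days. Compound was suspended in 0.5% aqueous hydroxyethylcellulose. EDTA blood was taken from the facial vein under isoflurane 7 h post-dose after a 4 h fast. Plasma LDL-cholesterol fraction was measured on an automated analyzer. Data are mean ± SEM.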

[13] = tested on: Mus musculus; assay: Increase in HDL-cholesterol in hemizygous human CETP transgenic mouse at 3 mg/kg, po dosed for 5 consecutive days; format: functional; in short: as §2
[14] = tested on: Cynomolgus monkey; assay: Effect on heart rate in cynomolgus monkey up to 100 mg/kg by telemetry; format: ADME, organism-based, Macaca fascicularis; design: dose 100 mg/kg; conditions: in vivo; in short: as §3
[15] = Drug concentration in testes of hemizygous human CETP transgenic mouse at 3 mg/kg, po dosed for 5 consecutive days measured on day 3 after cessation of drug treatment; format: ADME, organism-based, Testis; design: dose 3 mg/kg, route oral; conditions: in vivo; in short: as §1
[16] = AUC (0 to 24 hrs) in C57BL/6J mouse at 10 umol/kg, po; format: ADME, organism-based; design: time < 24 hr, dose 10 umol/kg, route oral; conditions: plasma
[17] = tested on: Plasma; assay: Plasma concentration in hemizygous human CETP transgenic mouse at 3 mg/kg, po dosed for 5 consecutive days measured on day 5 and day 7 post dose; format: ADME, organism-based; design: dose 3 mg/kg, route oral; conditions: in vivo
[18] = molecular target: T1, Cholesteryl ester transfer protein (Homo sapiens, UniProt P11597); assay: Inhibition of human recombinant CETP in presence of 88% human plasma by fluorescence transfer assay
T1 sequence (P11597 whole entry): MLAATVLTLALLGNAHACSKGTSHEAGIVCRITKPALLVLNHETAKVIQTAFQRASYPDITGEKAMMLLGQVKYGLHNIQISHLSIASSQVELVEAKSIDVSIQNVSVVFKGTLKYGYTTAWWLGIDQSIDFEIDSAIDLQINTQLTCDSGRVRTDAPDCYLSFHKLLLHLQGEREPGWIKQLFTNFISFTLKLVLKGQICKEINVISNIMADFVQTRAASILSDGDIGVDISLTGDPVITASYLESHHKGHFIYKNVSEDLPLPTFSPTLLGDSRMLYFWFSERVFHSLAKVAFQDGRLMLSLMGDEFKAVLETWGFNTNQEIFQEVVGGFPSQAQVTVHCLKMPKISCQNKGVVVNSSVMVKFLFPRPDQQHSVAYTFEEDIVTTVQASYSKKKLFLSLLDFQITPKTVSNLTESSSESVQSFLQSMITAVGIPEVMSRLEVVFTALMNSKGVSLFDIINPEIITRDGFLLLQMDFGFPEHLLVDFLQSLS
In short: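 Fluorescent neutral-lipid transfer from donor to acceptor particles by human recombinant CETP, with the test compound added in DMSO. Incubation 3 h at 37 °C. CE transfer is read as the fluorescence change at 485/535 nm. IC50 comes from a four-parameter logistic fit with variable slope. For this line the reaction contains 88% human plasma.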

[19] = tested on: Liver; assay: Drug concentration in liver of hemizygous human CETP transgenic mouse at 3 mg/kg, po dosed for 5 consecutive days measured on day 3 after cessation of drug treatment; format: ADME, organism-based; design: dose 3 mg/kg, route oral; conditions: in vivo; in short: as §1
[20] = Drug concentration in adipose fat tissue of hemizygous human CETP transgenic mouse at 3 mg/kg, po dosed for 5 consecutive days measured on day 21 after cessation of drug treatment; format: ADME, organism-based; design: dose 3 mg/kg, route oral; conditions: read-out: Drug uptake; in short: as §1
[21] = tested on: Cynomolgus monkey; assay: Effect on left ventricular pressure in cynomolgus monkey up to 100 mg/kg by telemetry; format: ADME, organism-based, Macaca fascicularis, Heart left ventricle; design: dose 100 mg/kg; conditions: in vivo; in short: as §3
[22] = tested on: Mus musculus; assay: Increase in HDL-cholesterol in hemizygous human CETP transgenic mouse at 10 mg/kg, po dosed for 5 consecutive days; format: functional; in short: as §2
[23] = tested on: Muscle tissue; assay: Drug concentration in muscle of hemizygous human CETP transgenic mouse at 3 mg/kg, po dosed for 5 consecutive days measured on day 3 after cessation of drug treatment; format: ADME, organism-based; design: dose 3 mg/kg, route oral; conditions: in vivo; in short: as §1
[24] = tested on: Mus musculus; assay: Increase in HDL-cholesterol in hemizygous human CETP transgenic mouse dosed for 5 consecutive days via oral gavage; format: functional, organism-based; in short: as §2
[25] = tested on: Kidney; assay: Drug concentration in kidney of hemizygous human CETP transgenic mouse at 3 mg/kg, po dosed for 5 consecutive days measured on day 3 after cessation of drug treatment; format: ADME, organism-based; design: dose 3 mg/kg, route oral; conditions: in vivo; in short: as §1
[26] = tested on: Plasma; assay: Plasma concentration in hemizygous human CETP transgenic mouse at 1 mg/kg, po dosed for 5 consecutive days measured on day 5 and day 7 post dose; format: ADME, organism-based; design: dose 1 mg/kg, route oral; conditions: in vivo
[27] = tested on: Cynomolgus monkey; assay: Effect on electrocardiogram parameters in cynomolgus monkey assessed as changes in QRS-complex up to 100 mg/kg by telemetry; format: ADME, organism-based, Macaca fascicularis; design: dose 100 mg/kg; conditions: in vivo; in short: as §3
[28] = tested on: Mus musculus; assay: Reduction in plasma LDL-cholesterol in human CETP/human ApoB-100 transgenic mouse at 3 mg/kg, po dosed for 14 consecutive days; format: functional; in short: as §4
[29] = tested on: Cynomolgus monkey; assay: Effect on electrocardiogram parameters in cynomolgus monkey assessed as changes in QT-interval up to 100 mg/kg by telemetry; format: ADME, organism-based, Macaca fascicularis; design: dose 100 mg/kg; conditions: in vivo; in short: as §3
[30] = tested on: Mus musculus; assay: Increase in HDL-cholesterol in human CETP/human ApoB-100 transgenic mouse at 10 mg/kg, po dosed for 14 consecutive days; format: functional; in short: as §2
[31] = tested on: Mus musculus; assay: Reduction in plasma LDL-cholesterol in human CETP/human ApoB-100 transgenic mouse at 1 mg/kg, po dosed for 14 consecutive days; format: functional; in short: as §2
[32] = Clearance in C57BL/6J mouse at 1 umol/kg, iv; format: ADME, organism-based; conditions: in vivo
[33] = tested on: Cynomolgus monkey; assay: Effect on electrocardiogram parameters in cynomolgus monkey assessed as changes in PR-interval up to 100 mg/kg by telemetry; format: ADME, organism-based, Macaca fascicularis; design: dose 100 mg/kg; conditions: in vivo; in short: as §3
[34] = Drug concentration in kidney of hemizygous human CETP transgenic mouse at 3 mg/kg, po dosed for 5 consecutive days measured on day 21 after cessation of drug treatment; format: ADME, organism-based; design: dose 3 mg/kg, route oral; conditions: read-out: Drug uptake; in short: as §1
[35] = Drug concentration in testes of hemizygous human CETP transgenic mouse at 3 mg/kg, po dosed for 5 consecutive days measured on day 21 after cessation of drug treatment; format: ADME, organism-based, Testis; design: dose 3 mg/kg, route oral; conditions: male, read-out: Drug uptake; in short: as §1
[36] = Mean residence time in C57BL/6J mouse at 1 umol/kg, iv; format: ADME, organism-based; conditions: in vivo
[37] = tested on: Cynomolgus monkey; assay: Effect on myocardial contractility in cynomolgus monkey up to 100 mg/kg by telemetry; format: ADME, organism-based, Macaca fascicularis, Myocardium; design: dose 100 mg/kg; conditions: in vivo; in short: as §3
[38] = Cmax in cynomolgus monkey up to 100 mg/kg; format: ADME, organism-based, Macaca fascicularis; design: dose 100 mg/kg; conditions: in vivo; in short: as §3
[39] = Volume of distribution at steady state in C57BL/6J mouse at 1 umol/kg, iv; format: ADME, organism-based; conditions: in vivo, read-out: Vdss
[40] = tested on: Mus musculus; assay: Increase in HDL-cholesterol in human CETP/human ApoB-100 transgenic mouse at 1 mg/kg, po dosed for 14 consecutive days; format: functional; in short: as §2
[41] = Drug concentration in muscle of hemizygous human CETP transgenic mouse at 3 mg/kg, po dosed for 5 consecutive days measured on day 21 after cessation of drug treatment; format: ADME, organism-based, Muscle tissue; design: dose 3 mg/kg, route oral; conditions: read-out: Drug uptake; in short: as §1
[42] = tested on: NCI-H295R; assay: Effect on aldosterone secretion in human NCI-H295R cells up to 10 uM; format: ADME, cell-based
[43] = tested on: Mus musculus; assay: Increase in HDL-cholesterol in human CETP/human ApoB-100 transgenic mouse at 3 mg/kg, po dosed for 14 consecutive days; format: functional; in short: as §2

- Drug uptake [1]: Active
- concentration at 21 days after cessation of treatment [4]: < 30 nM
- concentration [7]: 671 nM
- Drug uptake [8]: Active
- MRT [9]: > 20 h
- concentration at 21 days after cessation of treatment [11]: < 30 nM
- Drug uptake [15]: Active
- AUC(0-t) at 24 h [16]: 4.9 µM·h
- concentration [17]: 206 nM
- IC50 [18]: 151 nM
- Drug uptake [19]: Active
- concentration at 21 days after cessation of treatment [20]: < 30 nM
- Drug uptake [23]: Active
- Drug uptake [25]: Active
- concentration [26]: 96 nM
- clearance [32]: 16 mL/min/kg
- concentration at 21 days after cessation of treatment [34]: < 30 nM
- concentration at 21 days after cessation of treatment [35]: < 30 nM
- MRT [36]: 6.1 h
- Cmax [38]: > 10000 nM
- Vd [39]: 5.9 L/kg
- concentration at 21 days after cessation of treatment [41]: < 30 nM
Structure (SMILES): CC(C)c1nc2c(c3c1[C@@H](c1ccc(C(F)(F)F)cc1)OC31CCOCC1)[C@@H](O)CC(C)(C)C2
- Activity [2]: Dose-dependent effect
- Activity [3]: 55.6%
- Activity [5]: Non-toxic
- inhibition [6]: Dose-dependent effect
- Activity [10]: Dose-dependent effect
- inhibition in vivo at 10 mg/kg [12]: 60%
- Activity [13]: 74.4%
- Activity [14]: Non-toxic
- Activity [21]: Non-toxic
- Activity [22]: 37.4%
- Activity [24]: Dose-dependent effect
- Activity [27]: Non-toxic
- inhibition in vivo at 3 mg/kg [28]: 49%
- Activity [29]: Non-toxic
- Activity [30]: 37.2%
- inhibition in vivo at 1 mg/kg [31]: 26.2%
- Activity [33]: Non-toxic
- Activity [37]: Non-toxic
- Activity [40]: 23.5%
- Activity [42]: Non-toxic
- Activity [43]: 32.3%
